MC4R antagonist = antagonists of human melanocortin 4 receptor (MC4R); P32245; MC4R-expressing cells, MTII-stimulated cAMP, LANCE TR-FRET; inhibition, % at 6.5 µM; 360,000 tested, 0.48% active;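 active = inhibition above its plate's cutoff, the mean of tested wells on that plate plus 3 SD, cut at about 29% in these data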
Target sequence (P32245 whole entry, looked up): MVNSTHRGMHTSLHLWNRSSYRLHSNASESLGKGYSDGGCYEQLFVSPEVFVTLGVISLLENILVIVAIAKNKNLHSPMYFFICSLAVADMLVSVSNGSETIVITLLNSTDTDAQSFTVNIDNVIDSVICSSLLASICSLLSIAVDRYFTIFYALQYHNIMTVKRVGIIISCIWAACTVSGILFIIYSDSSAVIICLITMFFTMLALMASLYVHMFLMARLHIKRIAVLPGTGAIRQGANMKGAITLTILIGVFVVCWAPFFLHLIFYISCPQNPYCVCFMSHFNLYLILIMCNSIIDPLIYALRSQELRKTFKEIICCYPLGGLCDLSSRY
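Assay system: human MC4R-expressing U2OS cells; reagent: Melanotan II stimulation of cells; dosing: 6.5 µM single dose; timing: compound 30 min, challenge 1 h, detection 1 h; signal: TR-FRET cAMP assay; replicates: one well per compound, no replicates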
Granule exo inh = blocks lytic granule exocytosis. TALL-104 LAMP-1 surface exposure, flow cytometry; cells stimulated with thapsigargin and PMA. inhibition, % at 10 µM. 360,000 tested, 0.66% active;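 active = inhibition above about 55%, limit read from the data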
EP2 antag = EP2 receptor (human) inhibition; P43116; C6 glioma cells expressing human EP2, cAMP TR-FRET; cells stimulated with saturating PGE2; 260,000 tested, 0.52% active; inhibition, % at 25 µM; AID 1422;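 active = percent inhibition above 40 after rounding to a whole number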;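 also: rat C6 glioma host cells with rolipram phosphodiesterase inhibitor present; the protocol text gives 20 µM as final concentration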
Target sequence (P43116 whole entry, looked up): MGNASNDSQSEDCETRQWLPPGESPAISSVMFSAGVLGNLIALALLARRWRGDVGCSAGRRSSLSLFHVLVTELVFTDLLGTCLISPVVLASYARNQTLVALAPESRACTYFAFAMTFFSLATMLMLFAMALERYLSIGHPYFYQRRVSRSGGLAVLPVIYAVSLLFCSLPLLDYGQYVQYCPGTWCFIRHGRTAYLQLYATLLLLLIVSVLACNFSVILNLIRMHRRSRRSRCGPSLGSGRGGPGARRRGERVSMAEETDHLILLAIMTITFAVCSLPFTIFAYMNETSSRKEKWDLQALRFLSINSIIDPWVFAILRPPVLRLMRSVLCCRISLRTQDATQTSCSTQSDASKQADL
MC4R ag barr = human MC4R agonism via beta-arrestin; P32245; U2OS MC4R beta-arrestin complementation, luminescence; percent of melanotan II response, DMSO zero; AID 540308; 360,000 tested, 0.98% active; activation, % at 8.9 µM;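 active = activation above a per-plate cutoff, the mean activation of sample wells on that plate plus 3 SD, cut at about 8% in these data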
EP2 mod = modulates human prostaglandin E2 receptor EP2 signaling | AID 940 | EP2-expressing cells, cAMP HTRF FRET, PGE2 co-stimulation | P43116 | induction, % at 25 µM | 260,000 tested, 0.83% active;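 active = compounds whose cAMP rise, as percent of the full-agonist control response, exceeds 60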;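 also: rat C6 glioma line stably carrying human EP2 under a CMV promoter; the protocol text gives 20 µM as final concentration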
T cell modulator = T cell immune modulation candidate; AID 2052; 2C CD8+ T cell-vesicle binding, flow cytometry; stronger effect = lower value; response (vesicle binding), % at 7 µM; 330,000 tested, 0.068% active;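 active = response, share of CD8 T cells binding vesicles, and their 90th percentile fluorescence all below set limits, cut at about 80% in these data, passing the limit was not always enough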;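 also: values below 100% mean blocked vesicle binding to the CD8+ T cells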
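Material: murine 2C transgenic CD8+ T lymphocytes / Also added: QL9-peptide-loaded Drosophila micro-vesicles bearing Ld, ICAM-1 and B7-1 / Schedule: binding step 1.5 h, 37 °C, antibody labelling 20 min, ice / Signal: flow cytometry, PE anti-B7-1 (FL2) versus Alexa647 anti-CD8 (FL8), PFA-fixed / Evaluation: percent CD8+ FL2 mean versus row control / Benchmarks: naked versus QL9-loaded vesicles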
Exocytosis CP01 = blocks lytic granule exocytosis; inhibition, % at 10 µM; shares compounds with Granule exo inh; TALL-104 cells, LAMP-1 externalization, flow cytometry; stimulated with PMA plus thapsigargin; AID 651954; 1,500 tested, 11% active; in the data active = inhibition above about 60%
Each line names hits and unclear results; the compound was inactive in the other large screens (follow-up assays come after a bar, where shown). Compounds with a hit are over-represented: about 2.6% of the library has one in this group of screens.

COc1ccc(OC)c(Nc2nc(C3CC3)nc3c2nnn3Cc2ccccc2)c1	Granule exo inh 60 (no result: EP2 antag) | Exocytosis CP01 inactive
CC(=O)Nc1ccc(S(=O)(=O)N2CCCCC2c2cccnc2)cc1 (stereo not drawn)	none
N#C/C(=C\c1cccn1S(=O)(=O)c1cccc(C#N)c1)S(=O)(=O)c1ccc(F)cc1	none (no result: EP2 antag, EP2 mod, T cell modulator)
CCOC(=O)N1CCN(C(=O)CN(c2ccccc2OC)S(=O)(=O)c2ccc(OC)cc2)CC1	none
Cc1cccc(C)c1OCc1nnc(NC(=O)CSc2ccc(Cl)cc2)s1	none
CC(=O)N1CCN=C1SCc1cccc(C(F)(F)F)c1	none
O=c1c2ccccc2sn1-c1ccccc1F	Granule exo inh 69 (no result: EP2 antag, EP2 mod, T cell modulator) | Exocytosis CP01 102
CC(=O)c1ccc(NC(=O)N2CCCC(C(=O)c3ccc4c(c3)OCO4)C2)cc1 (stereo not drawn)	none
CCc1ccc(S(=O)(=O)Nc2cc(SCC(=O)O)c(O)c3ccccc23)cc1	Granule exo inh 67 | Exocytosis CP01 inactive
CCOCCCNC(=S)N1CCCN(c2nc3c(C)c(C)ccc3cc2C#N)CC1	Granule exo inh 91 (no result: T cell modulator) | Exocytosis CP01 79
CCCNC(=O)N1CCC(c2nc3ccccc3s2)CC1	none
COc1ccccc1N1CCN(CC(=O)NCC2CCCO2)CC1 (stereo not drawn)	Granule exo inh 58 | Exocytosis CP01 inactive
CCN(CC)c1nc(C=Cc2ccc(N(C)C)cc2)c2nccnc2n1	Granule exo inh 73.3 (no result: EP2 antag, EP2 mod, T cell modulator) | Exocytosis CP01 inactive
Cc1ccc(CNC(=O)c2ccc(N(C)S(=O)(=O)c3ccccc3)cc2)cc1	Granule exo inh 67 (no result: EP2 antag, EP2 mod) | Exocytosis CP01 inactive
CCCCn1c(N2CCC(Cc3ccccc3)CC2)nc2c1c(=O)[nH]c(=O)n2C	Granule exo inh 88 | Exocytosis CP01 inactive
O=C(CSc1ccccc1Cl)NC1CCCc2ccccc21 (stereo not drawn)	none
CC(C)CCNC(=O)C1CCN(Cc2cccc(OCc3ccccc3)c2)CC1	Granule exo inh 69 (no result: EP2 antag, EP2 mod) | Exocytosis CP01 inactive
COc1ccc(C(=O)CCN2CCN(c3ccc(OC)cc3)CC2)cc1	Granule exo inh 101 (no result: EP2 antag, EP2 mod) | Exocytosis CP01 inactive
CCOC(=O)c1c(NC(=O)C(NCCN(C)C)c2ccccc2)sc2c1CCCC2 (stereo not drawn)	Granule exo inh 70 (no result: EP2 antag, EP2 mod) | Exocytosis CP01 inactive
O=C(CCC(=O)N1CCN(c2ccc(O)cc2)CC1)c1cccs1	none
O=C(Nc1cccc(N2C(=O)C=CC2=O)c1)c1cccs1	none (no result: EP2 antag, EP2 mod)
Cc1nn(-c2ccccc2)c2nc(-c3ccccc3)cc(C(=O)N3CCOCC3)c12	none
CC1=C(C(=O)N2CCOCC2)CC(CC(=O)NCc2cccs2)C(=O)N1Cc1ccc(F)cc1 (stereo not drawn)	none (no result: EP2 antag, EP2 mod, T cell modulator)
COc1ccc(Cn2nnnc2C(C(C)C)N(Cc2ccco2)Cc2cccs2)cc1 (stereo not drawn)	Granule exo inh 57 | Exocytosis CP01 inactive
CCn1c(=O)n(CC(=O)NCC2CCCO2)c(=O)c2c3c(sc21)CCCC3 (stereo not drawn)	none (no result: EP2 antag, EP2 mod)
CCN(c1ccc(OC)cc1)S(=O)(=O)c1ccc(-c2cc(C)no2)s1	Granule exo inh 74.6 (no result: EP2 antag, EP2 mod) | Exocytosis CP01 inactive
CC1=C(C(=O)N2CCOCC2)CC(CC(=O)NC(c2ccccc2)c2ccccc2)C(=O)N1Cc1ccc(C(C)(C)C)cc1 (stereo not drawn)	none (no result: EP2 antag, EP2 mod, T cell modulator)
O=C(O)CSc1cc(NS(=O)(=O)c2cccc([N+](=O)[O-])c2)c2ccccc2c1O	Granule exo inh 75 (no result: T cell modulator) | Exocytosis CP01 inactive
NC(=NCc1ccccc1)NC(=O)c1nc(Cl)c(N)nc1N	none
CCCC(C)NNC(=O)c1cc2ccccc2[nH]1 (stereo not drawn)	none
CC1(C(=O)NS(=O)(=O)c2ccccc2Cl)CCN1C(=O)Cc1cccs1 (stereo not drawn)	Granule exo inh inconclusive (no result: EP2 antag, EP2 mod, T cell modulator)
CCOP(=O)(OCC)c1nc(-c2cccc([N+](=O)[O-])c2)oc1N1CCCCC1	none
CCCC(c1nnnn1Cc1ccccc1)N(Cc1cc2cc(C)ccc2[nH]c1=O)C1CCCC1 (stereo not drawn)	none (no result: MC4R antagonist, Granule exo inh, MC4R ag barr, T cell modulator)
COc1ccc(OC)c(S(=O)(=O)NCc2csc(-c3ccccc3)n2)c1	none
c1ccc(CNCCC(Cc2ccccc2)c2ccco2)cc1 (stereo not drawn)	Granule exo inh 72 | Exocytosis CP01 inactive
COc1ccc2nc3cc(Cl)ccc3c(Nc3ccc(O)c(CN4CCN(C)CC4)c3)c2c1	Granule exo inh 66, EP2 antag 90 (no result: T cell modulator) | Exocytosis CP01 75
CCOc1ccccc1CNC(c1ccccc1)c1ccccc1	Granule exo inh 59 (no result: EP2 antag, EP2 mod) | Exocytosis CP01 inactive
CCc1ccccc1N(C)S(=O)(=O)c1ccc(-c2cc(C)no2)s1	Granule exo inh 68.4 (no result: EP2 antag, EP2 mod) | Exocytosis CP01 inactive
COc1ccccc1CNC(c1ccccc1)c1ccccc1	none (no result: EP2 antag, EP2 mod)
CC(C)(C)CC(=O)NC(=S)Nc1ccccc1C(F)(F)F	none
Cc1cc(NC(=O)CSc2nnc(CNC(=O)c3c(F)cccc3F)o2)no1	none (no result: EP2 antag, EP2 mod)
Fc1cccc(-c2cncc(N3CCN(CCN4CCCC4)CC3)n2)c1	Granule exo inh 59 (no result: EP2 antag, EP2 mod, T cell modulator) | Exocytosis CP01 inactive
FC(F)(F)c1cccc(NC(=S)N(CCCN2CCCC2)Cc2cccn2Cc2ccc(Cl)cc2)c1	Granule exo inh 68 | Exocytosis CP01 inactive
COC(C[C@@H](O)[C@H](C)[C@@H](O)COCc1ccccc1)OC	Granule exo inh 70 (no result: T cell modulator) | Exocytosis CP01 inactive
CC(=O)c1c(CSc2ccccc2)oc2ccc(O)c(CN(C)C)c12	Granule exo inh 66 (no result: EP2 antag, EP2 mod) | Exocytosis CP01 inactive
OCCCNc1ncnc2oc(-c3ccccc3)c(-c3ccccc3)c12	Granule exo inh 65.7 (no result: EP2 antag, EP2 mod) | Exocytosis CP01 inactive
CCOc1ccc(Br)cc1S(=O)(=O)Nc1cccc(S(=O)(=O)N2CCOCC2)c1	Granule exo inh 97 (no result: EP2 antag, EP2 mod, T cell modulator) | Exocytosis CP01 inactive
O=C(N/N=C/c1cn(-c2ccccc2)nc1-c1cccs1)c1ccccc1F	none
Clc1ccc(CSc2nncn2-c2ccc3c(c2)OCCO3)cc1	Granule exo inh 72 | Exocytosis CP01 inactive
Cc1ccc2nc3c(c(Nc4ccc(O)cc4)c2c1)CCC3	Granule exo inh 61 (no result: EP2 antag, EP2 mod) | Exocytosis CP01 inactive
Clc1cccc(C2Nc3cccc4cccc(c34)N2)c1Cl	Granule exo inh 93 (no result: EP2 antag, EP2 mod) | Exocytosis CP01 inactive
O=C(NC(=S)Nc1ccc(NC(=O)c2ccco2)cc1)c1ccccc1	none
COc1ccccc1OCCCCn1ncc2ccc(OC)c(OC)c2c1=O	Granule exo inh 78 (no result: EP2 antag, EP2 mod) | Exocytosis CP01 inactive
CCCCn1cnc2c(c(-c3ccccc3)c(-c3ccccc3)n2Cc2ccco2)c1=N	Granule exo inh 63.6 | Exocytosis CP01 inactive
CCOC(=O)c1[nH]c(C)c(C(=O)OCC)c1C	none
CCOc1ccc(/C=C/C2=CC(C)(C)NC(=S)N2)cc1	none
CCOC(=O)c1cc(-c2csc(Nc3c(C)cc(C)cc3C)n2)on1	Granule exo inh 90.8 | Exocytosis CP01 85.7
